# The source made the active and inactive calls. No cut-off for these calls is given here.
# How the values were obtained:
# Huh-7 [1] = experiment: Induction of autophagy in human Huh-7 cells assessed as reduction in cell viability up to 72 hrs in presence of 3-MA by MTT assay; type: functional, cell-based; details: time hrs <=72
# Huh-7 [2] = experiment: Induction of apoptosis in human Huh-7 cells assessed as viable cells at 0.1 uM by Annexin V/propidium iodide staining based flow cytometric analysis (reference value: 94.83%); type: functional; details: read-out: Activity
# Huh-7 [3] = experiment: Antitumour activity against human Huh-7 cells xenografted in nude mouse assessed as reduction in tumour volume at […], ip up to 15 days; type: functional, organism-based; details: time day <=15
# Method in brief: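 Nude mice bearing subcutaneous Huh-7 xenografts received 25 or 50 mg/Kg compound intraperitoneally. Tumor volume was followed from day 1 to day 15, with excised tumors weighed at the end. Body weight was also monitored.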
# Huh-7 [4] = experiment: Induction of apoptosis in human Huh-7 cells assessed as reduction in Bcl-2 expression at 0.1 to 0.2 uM Western blot analysis; type: functional, cell-based; details: dose 0.1-0.2 µM
# Method in brief: (§1)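 Huh-7 cells were treated with or without compound. Total protein extracts were separated by SDS-PAGE and transferred to PVDF. Membranes were probed with primary antibodies, then HRP-conjugated secondary antibody (1:10,000), and detected by enhanced chemiluminescence.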
# Huh-7 [5] = experiment: Induction of apoptosis in human Huh-7 cells assessed as late apoptotic cells at 0.1 uM by Annexin V/propidium iodide staining based flow cytometric analysis (reference value: 3.15%); type: functional
# Huh-7 [6] = experiment: Antitumour activity against human Huh-7 cells xenografted in nude mouse assessed as decrease in Ki-67 at […], ip up to 15 days by immunohistochemical analysis; type: functional, organism-based; details: time day <=15
# Method in brief: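 Subcutaneous Huh-7 xenografts in nude mice were dosed intraperitoneally at 25 or 50 mg/kg and followed over days 1–15. For IHC, tumour sections had microwave antigen retrieval in EDTA (pH 8.0) or citrate (pH 6.0) buffer. They were incubated with primary antibody at 37 °C for 30–40 min, then secondary antibody with HRP polymer for 30 min, and developed with DAB. Normal IgG served as negative control.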
# Huh-7 [7] = experiment: Antitumour activity against human Huh-7 cells xenografted in nude mouse assessed as decrease in p62/SQSTMI at 20 to 50 mg/kg, ip up to 15 days by immunohistochemical analysis; type: functional, organism-based; details: dose 20-50 mg/kg, time day <=15
# Method in brief: (§2)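 Tumors came from Huh-7 xenografted nude mice dosed intraperitoneally at 25 or 50 mg/Kg for 15 days. For IHC, sections underwent microwave antigen retrieval (EDTA pH 8.0 or citrate pH 6.0), then primary antibody at 37 °C for 30-40 min. HRP polymer/secondary was applied for 30 min, with DAB development and control IgG.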
# Huh-7 [8] = experiment: Induction of apoptosis in human Huh-7 cells assessed as early apoptotic cells at 0.2 uM by Annexin V/propidium iodide staining based flow cytometric analysis (reference value: 1.43%); type: functional
# Huh-7 [9] = experiment: Induction of autophagosome in human Huh-7 harboring GFP-LC3 cells at 0.2 uM in presence of Baf-A1 by fluorescence microscopic analysis; type: functional, cell-based
# Huh-7 [10] = experiment: Cytotoxicity against human Huh-7 cells assessed as reduction in cell viability by MTT assay; type: functional, cell-based
# Method in brief: (§3)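 Hepatoma cells were grown in DMEM with 10% FBS and streptomycin, then treated with compounds. Viability was read by MTT.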
# Huh-7 [11] = experiment: Antitumour activity against human Huh-7 cells xenografted in nude mouse assessed as increase in apoptotic cells at […], ip up to 15 days by TUNEL assay; type: functional, organism-based; details: time day <=15
# Method in brief: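 Tumor sections came from Huh-7 xenografted nude mice given 25 or 50 mg/Kg intraperitoneally over 15 days. Apoptotic cells were detected by TUNEL staining.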
# Huh-7 [12] = experiment: Induction of apoptosis in human Huh-7 cells assessed as early apoptotic cells at 0.1 uM by Annexin V/propidium iodide staining based flow cytometric analysis (reference value: 1.43%); type: functional
# [13] = molecular target: RAC-gamma serine/threonine-protein kinase (Homo sapiens, UniProt Q9Y243, S472D); experiment: Inhibition of full length human Akt3 S472D mutant using GRPRTSSFAEGKK as substrate incubated for 40 mins by scintillation counting method
# Chain of RAC-gamma serine/threonine-protein kinase (Q9Y243 2-479 S472D limits assumed): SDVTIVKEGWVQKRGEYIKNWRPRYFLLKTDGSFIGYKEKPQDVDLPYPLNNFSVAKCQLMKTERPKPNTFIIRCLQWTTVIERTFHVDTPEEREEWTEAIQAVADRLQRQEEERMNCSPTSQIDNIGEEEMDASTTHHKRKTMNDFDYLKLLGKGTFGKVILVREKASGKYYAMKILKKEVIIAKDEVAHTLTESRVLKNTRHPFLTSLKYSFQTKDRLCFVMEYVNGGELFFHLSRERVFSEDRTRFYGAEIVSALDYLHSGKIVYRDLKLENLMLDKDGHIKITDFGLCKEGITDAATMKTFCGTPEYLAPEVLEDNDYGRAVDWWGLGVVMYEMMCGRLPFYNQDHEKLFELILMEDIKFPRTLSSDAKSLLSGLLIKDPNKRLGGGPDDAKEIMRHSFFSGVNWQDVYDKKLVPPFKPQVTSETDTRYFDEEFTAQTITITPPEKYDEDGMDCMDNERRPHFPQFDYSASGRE
# Method in brief: (§4)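 Eurofins KinaseProfiler enzymatic assay on human Akt isoforms. IC50 values are the mean of at least three independent replicates ± standard deviation.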
# Huh-7 [14] = experiment: Induction of apoptosis in human Huh-7 cells assessed as upregulation of cytochromeC protein expression at 0.1 to 0.2 uM by Western blot analysis; type: functional, cell-based; details: dose 0.1-0.2 µM; method in brief: as §1
# Huh-7 [15] = experiment: Induction of autophagy flux arrest in human Huh-7 cells assessed as reduction in LC3 at 0.2 uM by immunofluorescence staining based assay; type: functional, cell-based
# Method in brief: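 Huh-7 cells with or without 0.2 µM compound were immunofluorescently co-stained for LC3 (autophagosome) and LAMP1 (lysosome). Co-localization was assessed by fluorescence imaging.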
# Huh-7 [16] = experiment: Antitumour activity against human Huh-7 cells xenografted in nude mouse assessed as decrease in phosphorylation of AKT at 20 to 50 mg/kg, ip up to 15 days by immunohistochemical analysis; type: functional, organism-based; details: dose 20-50 mg/kg, time day <=15; method in brief: as §2
# [17] = test system: RAC-beta serine/threonine-protein kinase (Homo sapiens), P31751 [S474D]; experiment: Inhibition of full length human Akt2 S474D mutant assessed as remaining activity at 1 uM using GRPRTSSFAEGKK as substrate incubated for 40 mins by scintillation counting method relative to control
# Chain of RAC-beta serine/threonine-protein kinase (Homo sapiens), P31751 [S474D] (P31751 whole entry S474D): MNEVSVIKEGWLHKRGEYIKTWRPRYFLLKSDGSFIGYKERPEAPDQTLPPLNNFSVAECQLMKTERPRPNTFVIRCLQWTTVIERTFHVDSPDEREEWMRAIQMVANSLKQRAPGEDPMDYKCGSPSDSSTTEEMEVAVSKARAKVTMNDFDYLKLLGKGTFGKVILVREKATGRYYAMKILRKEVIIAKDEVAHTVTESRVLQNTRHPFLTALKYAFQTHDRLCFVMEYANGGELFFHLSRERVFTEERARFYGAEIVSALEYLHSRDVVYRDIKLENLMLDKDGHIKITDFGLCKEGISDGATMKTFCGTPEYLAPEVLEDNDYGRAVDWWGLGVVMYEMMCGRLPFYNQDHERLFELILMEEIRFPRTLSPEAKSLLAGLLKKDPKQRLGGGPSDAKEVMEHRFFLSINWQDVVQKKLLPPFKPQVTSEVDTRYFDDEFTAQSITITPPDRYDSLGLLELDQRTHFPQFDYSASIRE
# Method in brief: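 Eurofins KinaseProfiler kinase assay on human Akt1, Akt2 and Akt3. Compounds were tested at 1 µM. Residual kinase activity is reported as % of control.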
# Huh-7 [18] = experiment: Induction of autophagy in human Huh-7 cells assessed as reduction in cathepsin B activity at 0.2 uM in presence of 3-MA; type: functional, cell-based
# Huh-7 [19] = experiment: Induction of autophagosome in human Huh-7 harboring GFP-LC3 cells at 0.2 uM in presence of 3-MA by fluorescence microscopic analysis; type: functional, cell-based
# [20] = Effect on total AKT protein level in human Huh-7 cells at 0.1 to 0.2 uM by Western blot analysis; type: ADME, cell-based; details: huh-7, 0.2 µM, dose 0.1-0.2 µM; method in brief: as §1
# Huh-7 [21] = experiment: Induction of autophagy in human Huh-7 cells harboring GFP-LC3 assessed as increase in number of the autophagosome puncta at 0.2 uM after 6 hrs; type: functional, cell-based
# Method in brief: (§5)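 GFP-LC3-transfected cells were exposed to saline or compound for 6 h, then fixed with paraformaldehyde. Autophagosome puncta were scored by fluorescence of accumulated GFP-LC3.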
# SMMC-7721 = experiment: Cytotoxicity against human SMMC-7721 cells assessed as reduction in cell viability by MTT assay; type: functional, cell-based; method in brief: as §3
# Huh-7 [22] = experiment: Induction of apoptosis in human Huh-7 cells assessed as upregulation of cleaved caspase-3 protein expression at 0.1 to 0.2 uM by Western blot analysis; type: functional, cell-based; details: dose 0.1-0.2 µM; method in brief: as §1
# Hep 3B2 = experiment: Induction of autophagy in human Hep3B cells harboring GFP-LC3 assessed as increase in number of the autophagosome puncta at 0.2 uM after 6 hrs; type: functional, cell-based; method in brief: as §5
# [23] = Inhibition of full length human Akt1 […] mutant using GRPRTSSFAEGKK as substrate incubated for 40 mins by scintillation counting method; method in brief: as §4
# Huh-7 [24] = experiment: Induction of autophagy in human Huh-7 cells assessed as decrease in m-TOR phosphorylation at 0.1 to 0.2 uM by Western blot analysis; type: functional, cell-based; details: dose 0.1-0.2 µM; method in brief: as §1
smiles,measurement,setting,value
O=C(C(CNC1CCCC1)c1ccc(Cl)cc1)N1CCN(c2ncnc3sc4c(c23)CCC4)CC1 (stereo unspecified),Activity,Huh-7 [1],inactive
same,viability at 0.1 µM,Huh-7 [2],84.2%
same,Activity,Huh-7 [3],Active
same,Activity,Huh-7 [4],Active
same,Activity,Huh-7 [5],7.92%
same,Activity,Huh-7 [6],Active
same,Activity,Huh-7 [7],Active
same,Activity,Huh-7 [8],7.1%
same,Activity,Huh-7 [9],Active
same,IC50,Huh-7 [10],76 nM
same,Activity,Huh-7 [11],Active
same,Activity,Huh-7 [12],5.15%
same,IC50,[13],129 nM
same,Activity,Huh-7 [14],Active
same,Activity,Huh-7 [15],Active
same,Activity,Huh-7 [16],Active
same,Activity,[17],63%
same,Activity,Huh-7 [18],inactive
same,Activity,Huh-7 [19],inactive
same,Activity,[20],Non-Toxic
same,Activity,Huh-7 [21],Active
same,IC50,SMMC-7721,386 nM
same,Activity,Huh-7 [22],Active
same,Activity,Hep 3B2,Active
same,IC50,[23],34 nM
same,Activity,Huh-7 [24],Active
